Sampled rows, rich in hits. Any-hit rate of the full collection: about 3.5%.
MrgX1 allo act: allosterically activates human MrgX1 receptor signaling; Q96LB2; MrgX1-HEK293, Fluo-4 calcium flux, FDSS; hits give high values; B-score at 10 µM; 310,000 compounds, 0.63% hits; AID 588675;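 active means plate-corrected calcium response at least 3 library SD above typical, normal starting fluorescence, not activating the receptor alone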;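 further: compound read alongside a low EC10 to EC30 dose of BAM8-22 agonist; peak minus trough fluorescence over baseline measured at the second addition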
Target sequence (Q96LB2 whole entry, looked up): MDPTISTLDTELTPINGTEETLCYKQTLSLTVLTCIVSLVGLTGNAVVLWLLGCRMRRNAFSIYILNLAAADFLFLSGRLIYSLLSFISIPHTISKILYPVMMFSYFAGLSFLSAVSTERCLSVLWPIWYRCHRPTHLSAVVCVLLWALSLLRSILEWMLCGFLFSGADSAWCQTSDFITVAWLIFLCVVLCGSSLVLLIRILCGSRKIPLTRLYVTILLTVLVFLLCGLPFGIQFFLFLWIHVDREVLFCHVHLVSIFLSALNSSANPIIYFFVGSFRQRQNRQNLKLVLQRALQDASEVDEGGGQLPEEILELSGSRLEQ
MrgX1 ag: agonists of human MrgX1 receptor | Q96LB2 | MrgX1-HEK293 cells, Fluo-4 calcium fluorescence, agonist mode; hits give high values | B-score at 10 µM | 310,000 compounds, 0.44% hits;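 active means calcium response B-score plate-corrected fluorescence ratio at least 3 library SD, with starting fluorescence B-score inside 5 SD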
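Material: MrgX1-expressing HEK293 cells / Dosing: compound as first of three additions / Incubation: overnight seeding, then 1 h dark dye loading / Signal: Fluo-4 NW calcium fluorescence / Evaluation: B-scored fluorescence response ratio / Benchmarks: positive and negative control wells on each plate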
RGS4 pot: potentiators or activators of RGS4; 310,000 compounds, 0.92% hits; HEK293 M3R/inducible RGS4, carbachol calcium flux Fluo4; hits give low values; B-score at 10 µM;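 active means B-score of the integrated calcium signal more than 4 SD below the library mean, with starting fluorescence not abnormally high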;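 further: negative B-score means reduced calcium response which marks RGS4 activation or potentiation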
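System – HEK293 FlpIn-TREx cells, stable M3R, doxycycline-inducible RGS4 · Reagent – ECmax carbachol challenge · Times – compound preincubation 20 min at room temperature before agonist · Technique – Fluo4 fluorescence kinetic imaging of calcium · Measure – B score of integrated Fluo4 ratio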
RGS4 inh: inhibitors of human RGS4 | 310,000 compounds, 0.45% hits | B-score at 10 µM | P49798 | HEK293 M3R/RGS4 inducible, Fluo-4 calcium flux; hits give high values; triggered by carbachol at its EC20;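 active means B-score, a plate-corrected calcium signal, over three deviations above library mean, with baseline fluorescence within five deviations of library mean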;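 further: RGS4 expression induced by doxycycline in cells with stable M3 receptor; B-score is computed from the integrated fluorescence ratio over baseline after carbachol; higher B-score means a larger calcium signal and so more RGS4 inhibition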
Target sequence (P49798 whole entry, looked up): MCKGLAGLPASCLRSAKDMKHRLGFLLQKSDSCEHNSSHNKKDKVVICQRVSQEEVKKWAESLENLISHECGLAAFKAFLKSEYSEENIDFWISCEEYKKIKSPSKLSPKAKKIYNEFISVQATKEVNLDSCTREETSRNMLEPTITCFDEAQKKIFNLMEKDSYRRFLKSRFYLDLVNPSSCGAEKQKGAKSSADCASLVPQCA
MrgX1 antagonist: antagonists of human MrgX1 receptor; Q96LB2; MRGX1-HEK293 calcium flux, Fluo-4, BAM8-22 antagonism; hits give low values; B-score at 10 µM; 310,000 compounds, 1.3% hits; AID 588676;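 active means calcium-response B-score plate-corrected more than 3 library SD below zero, starting fluorescence within 5 deviations, no agonist response on first addition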;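 further: peak minus trough fluorescence over baseline after final BAM8-22 challenge near maximal dose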
RGS4 activ val: confirmation of RGS4 activators. AID 602282. shares compounds with RGS4 pot. 1,100 compounds, 89% hits. inhibition, % at 10 µM. HEK293 M3R/RGS4 inducible, carbachol calcium flux Fluo4;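 active means inhibition above 3 SD of the buffer control wells, cut at about 41% in these data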;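 further: signal is the integrated peak-minus-minimum Fluo4 fluorescence over baseline ratio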
RGS4 act ctr: activity in cells without induced RGS4 expression; shares compounds with RGS4 pot; HEK293 M3R non-induced RGS4, Fluo4 calcium flux; after carbachol challenge at its EC90; inhibition, % at 10 µM; 1,100 compounds, 82% hits; AID 602283;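 active means inhibition exceeding 3 SD of buffer-only control wells, cut at about 26% in these data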;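 further: percent drop in integrated peak-minus-baseline over baseline Fluo4 ratio after carbachol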
MrgX1 antag conf: human MrgX1 receptor antagonism, re-confirmation screen | MrgX1-HEK293, BAM8-22 calcium flux, Fluo-4; hits give low values | 2,300 compounds, 19% hits | AID 602420 | shares compounds with MrgX1 antagonist | remaining BAM8-22 calcium response % of control (hits give low values), % at 10 µM;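 active means remaining agonist calcium response no higher than 100% minus 3 SD of agonist-only control wells, with starting fluorescence near control levels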;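 further: agonist BAM8-22 given at a near maximal EC90 to ECmax level; peak minus minimum fluorescence divided by baseline after agonist addition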
HEK293 Ca flux: MrgX1 antagonist counter-screen hit in parental HEK293 cells; shares compounds with MrgX1 antagonist; 4,000 compounds, 2% hits; Fluo-4 calcium fluorescence, FDSS; AID 624111; fluorescence ratio F(max-min)/F0 at 10 µM;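 active means duplicate-averaged calcium fluorescence ratio at least three times the standard deviation of buffer wells, a nonspecific response in parental cells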
HEK293 Ca counter: MrgX1 allosteric activator counter-screen hit in parental HEK293 cells. shares compounds with MrgX1 antagonist. parental HEK293 calcium flux, Fluo-4 fluorescence ratio; hits give high values. fluorescence ratio F(max-min)/F0 at 10 µM. 4,000 compounds, 0.4% hits;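 active means calcium fluorescence ratio, averaged over duplicates, at least 3 SD of the buffer-well ratio, meaning a nonspecific response in receptor-free cells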;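 further: untransfected parental HEK293 lacking MrgX1 used as counterscreen for MrgX1 allosteric activators; fluorescence change taken during the second addition on a kinetic imager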
HEK293 Ca cntr2: MrgX1 activator counter-screen hit in parental HEK293 cells; shares compounds with MrgX1 antagonist; 4,000 compounds, 8.7% hits; Fluo-4 calcium fluorescence (FDSS); hits give high values; fluorescence ratio F(max-min)/F0 at 10 µM;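 active means calcium fluorescence ratio at least three times the spread of buffer wells, meaning a non-specific response in parental cells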
Starred values were filed as active, the others as inactive; i = inactive; nt = no result given.

SMILES	MrgX1 allo act	MrgX1 ag	RGS4 pot	RGS4 inh	MrgX1 antagonist	RGS4 activ val	RGS4 act ctr	others
Clc1ccc(OCC#CCN2CCCC2)cc1	i	i	-9.6*	i	i	54*	0
COc1ccc(-n2c(/C=C/c3ccc(O)c(OC)c3)nc3ccccc3c2=O)cc1	i	i	i	i	i	nt	nt
O=C(Nc1ccccc1F)OC1CN2CCC1CC2 (stereo unspecified)	i	i	-10*	i	i	51*	0
NC(=O)CN1C2CCC1CC(NC(=O)C1CC1)C2 (stereo unspecified)	i	i	i	i	i	nt	nt
CCOc1cccc(CNCCc2c(C)[nH]c3ccc(OC(F)(F)F)cc23)c1O	i	i	-8.9*	i	-5.3*	90*	90*
CN(CC1COc2ccccc2O1)c1nc(-c2cccnc2)nc2ccccc12 (stereo unspecified)	i	i	-10*	i	i	90*	93*
Cc1ccc(-c2nc3ccccc3c(=O)n2-c2cccc(O)c2)cc1	i	i	i	i	i	nt	nt
O=C(c1ccc(Cl)cc1)C1CCCN(Cc2ccc3c(c2)OCCO3)C1 (stereo unspecified)	i	i	-8.7*	i	i	91*	41*
CC(Cc1ccccc1Sc1ccccc1O)N(C)C (stereo unspecified)	i	i	-8.6*	i	i	93*	91*
COc1ccc(-c2cc(=O)oc3c(C)c(OC(C)C(=O)N4C[C@H]5C[C@@H](C4)c4cccc(=O)n4C5)ccc23)cc1 (stereo partly specified)	i	i	i	i	i	nt	nt
O=C1CN=C(c2ccccc2)c2ccccc2N1	i	i	i	i	-7.3*	nt	nt	MrgX1 antag conf=i;HEK293 Ca flux=i;HEK293 Ca counter=i;HEK293 Ca cntr2=i
O=C(c1ccc2c(c1)OCO2)C1CCCN(Cc2c(F)cccc2Cl)C1 (stereo unspecified)	i	i	-8.6*	i	i	92*	81*
CCOc1ccc(NC2=NCCCS2)cc1	i	i	i	i	i	nt	nt
O=[N+]([O-])c1ccc(N2CCCC(C(F)(F)F)C2)c2ccncc12 (stereo unspecified)	i	i	i	i	i	nt	nt
CCN(CC)C(=O)c1ccc(NC(=O)CN2CCc3cc(OC)c(OC)cc3C2)cc1	i	i	i	i	i	nt	nt
CCCCCCC(=O)c1c(O)n(-c2ccc(OC)cc2)c(=O)[nH]c1=O (tested in a mixture with another compound)	i	i	i	i	i	nt	nt
COC(=O)N(c1ccccc1)P(=O)(Oc1ccccc1)Oc1ccccc1	i	i	i	i	i	nt	nt
CC1CN=C(Nc2cccc3ccccc23)S1 (stereo unspecified)	i	i	-8.5*	i	i	0	0
O=C(O)C1CN2CCC1CC2 (stereo unspecified)	i	i	i	i	-8*	nt	nt	MrgX1 antag conf=i;HEK293 Ca flux=i;HEK293 Ca counter=i;HEK293 Ca cntr2=i
O=C(c1ccc(C(F)(F)F)cc1)C1CCCN(C2CCSCC2)C1 (stereo unspecified)	i	i	-12*	i	i	90*	48*
CCOC(=O)C1=C(N)OC2=C(C(=O)CC(C)(C)C2)C12C(=O)Nc1ccccc12 (stereo unspecified)	i	i	i	i	i	nt	nt
CCC(CC)N1CCN(C(=O)Cc2ccccc2)CC1	i	i	i	i	i	nt	nt
O=C1OC(c2ccc(Cl)cc2)=N/C1=C\N1CC2CC(C1)c1cccc(=O)n1C2 (stereo unspecified)	i	i	i	i	i	nt	nt
Cc1ccc(-c2nc3ccccc3c(=O)n2-c2cccc(C)n2)cc1	i	i	-10*	i	i	48*	84*
COc1ccc(C(Nc2ccccc2)P(=O)(Oc2ccccc2)Oc2ccccc2)cc1 (stereo unspecified)	i	i	i	i	i	nt	nt
SMILES	MrgX1 allo act	MrgX1 ag	RGS4 pot	RGS4 inh	MrgX1 antagonist	RGS4 activ val	RGS4 act ctr	others
CN1CCc2cc3c(c4c2C1Cc1ccccc1-4)OCO3 (stereo unspecified)	i	i	-7.8*	i	-6.6*	0	0	MrgX1 antag conf=i;HEK293 Ca flux=i;HEK293 Ca counter=i;HEK293 Ca cntr2=i
CN1CC(C(=O)c2ccc(Cl)cc2)C(c2ccc(Cl)cc2Cl)C1 (stereo unspecified)	i	i	i	i	i	nt	nt
Cc1ccc(-c2nc3ccccc3c(=O)n2-c2cc(C)ccn2)cc1	i	i	i	i	i	nt	nt
O=C(C(=O)N1CCOCC1)c1cn(Cc2ccc(F)cc2)c2ccccc12	i	i	i	i	i	nt	nt
CCOC(=O)c1c(/N=C/C2C(=O)NC(=S)NC2=O)sc2c1CCC2	i	i	i	i	-7.5*	nt	nt	MrgX1 antag conf=i;HEK293 Ca flux=i;HEK293 Ca counter=i;HEK293 Ca cntr2=i
COC/C=C1\CN2C3C[C@@H]1[C@H]1COC4=Nc5cc(OC)c(OC)c(OC)c5[C@@]43C[C@@H]12	i	i	i	i	i	nt	nt
CC(C)Nc1ccc(Nc2ccccc2)cc1	i	i	nt	nt	-5.1*	nt	nt	MrgX1 antag conf=i;HEK293 Ca flux=i;HEK293 Ca counter=i;HEK293 Ca cntr2=i
Clc1ccc2[nH]c3c(c2c1)CCNC3	i	i	i	i	-5.4*	nt	nt	MrgX1 antag conf=i;HEK293 Ca flux=i;HEK293 Ca counter=i;HEK293 Ca cntr2=i
O=C(Nc1ccccc1Cl)OC1CN2CCC1CC2 (stereo unspecified)	i	i	-8.5*	i	i	88*	62*

Bioassay records as filed in PubChem.
